Holding throughout (assay type): cell-based
The target of assay [1] is Serine/threonine-protein kinase 24 (Homo sapiens) (UniProt Q9Y6E0). Kind of assay: Inhibition of MST3 Lys2 labeling site harbouring DIKAANVLLSEHGEVK in human A-375 cells at 0.05 uM by KiNativ Profiling analysis relative to control.
Assay [2] concerns the target Tyrosine-protein kinase ABL2 (Homo sapiens, UniProt P42684). Kind of assay: Inhibition of ARG ACT labeling site in human A-375 cells at 0.5 uM by KiNativ Profiling analysis relative to control. In outline: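 Intact A375 melanoma cells were treated with compound at 5 or 0.5 μM, then lysed. Lysate kinases were labeled with a lysine-reactive ATP or ADP-biotin probe (KiNativ). Inhibition is read as protection of each kinase labeling site from probe labeling.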

The target in assay [3] is T1, Serine/threonine-protein kinase TBK1 (Homo sapiens) (UniProt Q9UHD2).
T1 sequence (whole entry): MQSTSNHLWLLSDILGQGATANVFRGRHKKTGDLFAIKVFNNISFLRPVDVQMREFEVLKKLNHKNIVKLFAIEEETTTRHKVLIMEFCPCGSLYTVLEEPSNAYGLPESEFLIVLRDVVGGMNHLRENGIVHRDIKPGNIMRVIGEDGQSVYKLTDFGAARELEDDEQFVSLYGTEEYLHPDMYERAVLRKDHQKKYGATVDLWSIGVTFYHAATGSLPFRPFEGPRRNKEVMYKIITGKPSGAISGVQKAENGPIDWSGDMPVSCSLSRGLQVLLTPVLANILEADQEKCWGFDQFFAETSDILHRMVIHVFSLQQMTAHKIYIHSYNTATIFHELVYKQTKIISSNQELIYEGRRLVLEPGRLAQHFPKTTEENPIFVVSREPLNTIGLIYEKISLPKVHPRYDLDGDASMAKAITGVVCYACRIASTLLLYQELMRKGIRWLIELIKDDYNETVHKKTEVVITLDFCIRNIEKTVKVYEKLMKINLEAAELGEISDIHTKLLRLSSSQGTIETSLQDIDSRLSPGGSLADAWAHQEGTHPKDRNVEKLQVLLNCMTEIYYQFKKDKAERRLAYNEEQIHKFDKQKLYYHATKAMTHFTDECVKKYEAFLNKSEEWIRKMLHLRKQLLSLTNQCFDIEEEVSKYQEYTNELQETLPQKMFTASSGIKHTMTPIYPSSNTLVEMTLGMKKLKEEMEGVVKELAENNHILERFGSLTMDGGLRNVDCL
Kind of assay: Inhibition of TBK1 Lys2 labeling site in human A-375 cells at 0.5 uM by KiNativ Profiling analysis relative to control.

Assay [4] has as its target T2, Interleukin-1 receptor-associated kinase 4 (Homo sapiens) (UniProt Q9NWZ3).
T2 sequence (whole entry): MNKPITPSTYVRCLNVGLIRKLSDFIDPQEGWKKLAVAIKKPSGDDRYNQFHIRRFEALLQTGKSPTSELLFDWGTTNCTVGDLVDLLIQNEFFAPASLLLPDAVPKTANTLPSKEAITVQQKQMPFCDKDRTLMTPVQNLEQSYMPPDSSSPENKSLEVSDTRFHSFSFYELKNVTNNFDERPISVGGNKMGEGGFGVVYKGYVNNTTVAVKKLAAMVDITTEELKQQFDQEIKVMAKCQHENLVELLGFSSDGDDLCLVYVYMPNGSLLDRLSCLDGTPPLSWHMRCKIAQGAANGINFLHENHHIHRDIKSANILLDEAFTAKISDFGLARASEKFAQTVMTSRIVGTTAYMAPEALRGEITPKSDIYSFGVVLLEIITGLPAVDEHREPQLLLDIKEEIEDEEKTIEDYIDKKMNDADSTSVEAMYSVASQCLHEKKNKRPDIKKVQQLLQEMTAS
Kind of assay: Inhibition of IRAK4 Lys2 labeling site in human A-375 cells at 5 uM by KiNativ Profiling analysis relative to control. The method in brief:
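Live A375 melanoma cells were treated with compound at 5 or 0.5 μM, then lysed. Lysates were labeled with a lysine-reactive ATP or ADP-biotin probe. Read-out was the compound's protection of kinase labeling sites from probe labeling (KiNativ).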

Assay [5] concerns the target T3, Mitogen-activated protein kinase 13 (Homo sapiens) (UniProt O15264).
T3 sequence (whole entry): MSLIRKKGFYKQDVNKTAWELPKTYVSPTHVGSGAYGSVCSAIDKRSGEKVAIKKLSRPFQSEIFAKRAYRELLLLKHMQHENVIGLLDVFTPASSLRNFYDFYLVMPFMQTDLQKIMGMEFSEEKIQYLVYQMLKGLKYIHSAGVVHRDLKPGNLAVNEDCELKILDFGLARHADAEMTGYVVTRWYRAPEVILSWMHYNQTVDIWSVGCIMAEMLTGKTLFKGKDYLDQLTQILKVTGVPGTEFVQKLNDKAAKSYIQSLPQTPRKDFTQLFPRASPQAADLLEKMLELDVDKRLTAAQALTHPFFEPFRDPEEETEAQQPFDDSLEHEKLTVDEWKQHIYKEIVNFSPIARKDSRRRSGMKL
Kind of assay: Inhibition of p38 delta Lys2 labeling site in human A-375 cells at 0.5 uM by KiNativ Profiling analysis relative to control.

Assay [6] concerns the target Dual specificity mitogen-activated protein kinase kinase 1 (Homo sapiens) (UniProt Q02750). Kind of assay: Inhibition of MAP2K1 Lys2 labeling site harbouring DVKPSNILVNSR in human A-375 cells at 0.05 uM by KiNativ Profiling analysis relative to control.
Assay [7] has as its target T4, Mitogen-activated protein kinase kinase kinase 3 (Homo sapiens) (UniProt Q99759).
T4 sequence (whole entry): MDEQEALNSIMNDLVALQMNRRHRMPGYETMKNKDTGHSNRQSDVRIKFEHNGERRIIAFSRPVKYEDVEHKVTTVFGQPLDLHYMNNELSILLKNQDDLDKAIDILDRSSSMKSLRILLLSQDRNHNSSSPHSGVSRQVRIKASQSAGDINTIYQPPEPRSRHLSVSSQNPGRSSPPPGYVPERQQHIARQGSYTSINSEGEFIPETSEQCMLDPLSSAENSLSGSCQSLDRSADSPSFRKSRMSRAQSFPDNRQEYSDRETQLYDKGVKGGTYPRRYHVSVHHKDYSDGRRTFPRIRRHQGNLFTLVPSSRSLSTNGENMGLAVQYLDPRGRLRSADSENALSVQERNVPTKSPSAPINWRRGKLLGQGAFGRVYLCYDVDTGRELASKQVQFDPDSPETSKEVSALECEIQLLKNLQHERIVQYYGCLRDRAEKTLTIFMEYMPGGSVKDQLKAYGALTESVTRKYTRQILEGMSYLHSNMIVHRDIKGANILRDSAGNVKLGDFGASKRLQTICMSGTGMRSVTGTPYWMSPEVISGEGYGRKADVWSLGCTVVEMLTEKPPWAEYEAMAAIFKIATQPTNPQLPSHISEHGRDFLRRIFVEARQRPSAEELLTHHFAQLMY
Kind of assay: Inhibition of MAP3K3 Lys1 labeling site in human A-375 cells at 5 uM by KiNativ Profiling analysis relative to control.

Sequence of Tyrosine-protein kinase ABL2 (P42684 whole entry): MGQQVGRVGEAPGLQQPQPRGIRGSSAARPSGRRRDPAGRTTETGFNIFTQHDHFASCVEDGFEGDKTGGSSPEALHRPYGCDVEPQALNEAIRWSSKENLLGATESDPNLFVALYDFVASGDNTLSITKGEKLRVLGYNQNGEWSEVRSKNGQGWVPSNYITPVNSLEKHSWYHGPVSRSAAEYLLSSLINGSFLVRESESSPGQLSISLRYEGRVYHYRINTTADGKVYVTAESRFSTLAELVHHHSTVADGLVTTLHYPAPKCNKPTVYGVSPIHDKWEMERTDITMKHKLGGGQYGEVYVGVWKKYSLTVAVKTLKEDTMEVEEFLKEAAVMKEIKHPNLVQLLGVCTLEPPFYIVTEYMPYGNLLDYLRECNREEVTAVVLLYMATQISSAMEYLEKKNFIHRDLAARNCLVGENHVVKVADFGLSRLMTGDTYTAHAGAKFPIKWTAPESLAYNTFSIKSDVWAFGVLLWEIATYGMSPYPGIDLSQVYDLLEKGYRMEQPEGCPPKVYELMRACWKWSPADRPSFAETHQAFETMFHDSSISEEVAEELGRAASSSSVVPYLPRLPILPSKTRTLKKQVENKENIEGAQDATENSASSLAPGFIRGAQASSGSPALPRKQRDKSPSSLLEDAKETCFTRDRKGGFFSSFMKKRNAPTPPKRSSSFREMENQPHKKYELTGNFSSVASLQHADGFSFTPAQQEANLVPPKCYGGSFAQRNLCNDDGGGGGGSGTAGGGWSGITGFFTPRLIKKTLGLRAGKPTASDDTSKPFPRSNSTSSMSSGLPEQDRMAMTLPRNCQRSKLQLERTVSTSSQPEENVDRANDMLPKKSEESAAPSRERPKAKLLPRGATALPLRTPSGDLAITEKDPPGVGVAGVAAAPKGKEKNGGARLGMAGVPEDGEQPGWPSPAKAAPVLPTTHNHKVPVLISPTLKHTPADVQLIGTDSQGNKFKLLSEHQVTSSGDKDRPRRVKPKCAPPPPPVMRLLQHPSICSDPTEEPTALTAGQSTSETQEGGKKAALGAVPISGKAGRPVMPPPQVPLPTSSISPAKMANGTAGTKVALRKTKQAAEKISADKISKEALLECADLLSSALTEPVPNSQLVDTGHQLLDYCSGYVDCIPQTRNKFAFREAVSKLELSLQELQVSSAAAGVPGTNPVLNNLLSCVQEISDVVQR
Sequence of Serine/threonine-protein kinase 24 (Homo sapiens) (Q9Y6E0 whole entry, looked up): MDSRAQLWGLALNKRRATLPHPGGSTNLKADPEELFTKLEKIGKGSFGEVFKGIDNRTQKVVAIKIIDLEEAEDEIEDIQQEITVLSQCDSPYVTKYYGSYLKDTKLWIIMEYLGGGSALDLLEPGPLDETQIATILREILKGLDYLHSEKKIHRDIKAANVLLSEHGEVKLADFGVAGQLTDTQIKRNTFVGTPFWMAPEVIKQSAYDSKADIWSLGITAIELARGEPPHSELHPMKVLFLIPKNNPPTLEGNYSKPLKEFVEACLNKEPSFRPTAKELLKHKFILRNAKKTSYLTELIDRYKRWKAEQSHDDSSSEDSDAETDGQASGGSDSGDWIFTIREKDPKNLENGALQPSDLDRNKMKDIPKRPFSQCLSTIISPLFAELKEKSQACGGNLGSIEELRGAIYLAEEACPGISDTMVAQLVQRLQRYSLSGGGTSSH
Sequence of Dual specificity mitogen-activated protein kinase kinase 1 (Homo sapiens) (Q02750 whole entry): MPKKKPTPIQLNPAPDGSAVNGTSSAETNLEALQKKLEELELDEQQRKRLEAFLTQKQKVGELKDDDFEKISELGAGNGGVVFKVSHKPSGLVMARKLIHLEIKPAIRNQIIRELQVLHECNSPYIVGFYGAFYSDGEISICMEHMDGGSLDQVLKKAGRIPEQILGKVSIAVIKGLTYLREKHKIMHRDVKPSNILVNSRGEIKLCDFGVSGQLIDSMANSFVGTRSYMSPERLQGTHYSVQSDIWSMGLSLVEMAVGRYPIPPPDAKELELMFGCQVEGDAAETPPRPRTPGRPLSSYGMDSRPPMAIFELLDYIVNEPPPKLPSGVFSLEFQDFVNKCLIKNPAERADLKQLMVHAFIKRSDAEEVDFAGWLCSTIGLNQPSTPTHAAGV

Regarding `CCN1CCN(Cc2ccc(NC(=O)c3ccc(C)c(/C=C/c4cnc5[nH]ccc5c4OC)c3)cc2C(F)(F)F)CC1`, the inhibition (in general, the relative decrease from the control value, in per cent) in assay [1] is 3.2%; in assay [2] it was above 98%; in assay [3], 16.9%; in assay [4], 34.1%; in assay [5] it was 25.2%; in assay [6], -8.3%. In addition, the inhibition in assay [7] stood at 80.4%.
Consider `CCN1CCN(Cc2ccc(NC(=O)c3ccc(C)c(Oc4ccnc5[nH]ccc45)c3)cc2C(F)(F)F)CC1`, for which the inhibition is -2.7% in assay [1]; above 95% in assay [2]; 35.7% in assay [3]; -0.2% in assay [4]; 86.2% in assay [5]; 6.1% in assay [6]. Also, the inhibition in assay [7] was 77.1%.

The record behind these values is ChEMBL document CHEMBL5696442, “Discovery of type II inhibitors of TGFβ-activated kinase 1 (TAK1) and mitogen-activated protein kinase kinase kinase kinase 2 (MAP4K2)” (J Med Chem, 2015).
